In ChEMBL document CHEMBL4311956, “A Qualified Success: Discovery of a New Series of ATAD2 Bromodomain Inhibitors with a Novel Binding Mode Using High-Throughput Screening and Hit Qualification” (J Med Chem, 2019):

How the values were obtained:
[1] = biological target: Bromodomain-containing protein 4 (Homo sapiens, UniProt O60885, Y390A); assay: Displacement of Alexa Fluor 647 labelled ligand from His6-tagged BRD4 BD1 (1 to 477 residues)/BD2 Y390A mutant (unknown origin) after 30 mins by TR-FRET assay
Procedure, shortened: (§1)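 BET selectivity by TR-FRET fluoroligand displacement. Uses tandem BET bromodomain constructs carrying a mutation in the non-assayed bromodomain.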

Homo sapiens [2] = organism: Homo sapiens; assay: Selectivity ratio, ratio of displacement of Alexa Fluor 647 labelled ligand from His6-tagged BRD4 BD2 (1 to 477 residues)/BD1 Y97A mutant (unknown origin) to displacement of SGRG-K(Ac)-GG-K(Ac)-GLG-K(Ac)-GGAKRHRKV-biotin) from His6/FLAG-tagged TEV fused ATAD2 bromodomain (981 to 1121 residues) expressed in Escherichia coli BL21(DE3) cells
[3] = biological target: ATPase family AAA domain-containing protein 2B (Homo sapiens, UniProt Q9ULI0); assay: Displacement of biotinylated H4 peptide from ATAD2B bromodomain (unknown origin) by TR-FRET assay
[4] = biological target: Bromodomain-containing protein 2 (Homo sapiens, UniProt P25440, Y386A); assay: Displacement of Alexa Fluor 647 labelled ligand from His6-tagged BRD2 BD1 (1 to 473 residues)/BD2 Y386A mutant (unknown origin) after 30 mins by TR-FRET assay; procedure, shortened: as §1
Peregrin = Peregrin (Homo sapiens, UniProt P55201); assay: Inhibition of BRPF1 (unknown origin) by TR-FRET assay
Peregrin, sequence (P55201 whole entry): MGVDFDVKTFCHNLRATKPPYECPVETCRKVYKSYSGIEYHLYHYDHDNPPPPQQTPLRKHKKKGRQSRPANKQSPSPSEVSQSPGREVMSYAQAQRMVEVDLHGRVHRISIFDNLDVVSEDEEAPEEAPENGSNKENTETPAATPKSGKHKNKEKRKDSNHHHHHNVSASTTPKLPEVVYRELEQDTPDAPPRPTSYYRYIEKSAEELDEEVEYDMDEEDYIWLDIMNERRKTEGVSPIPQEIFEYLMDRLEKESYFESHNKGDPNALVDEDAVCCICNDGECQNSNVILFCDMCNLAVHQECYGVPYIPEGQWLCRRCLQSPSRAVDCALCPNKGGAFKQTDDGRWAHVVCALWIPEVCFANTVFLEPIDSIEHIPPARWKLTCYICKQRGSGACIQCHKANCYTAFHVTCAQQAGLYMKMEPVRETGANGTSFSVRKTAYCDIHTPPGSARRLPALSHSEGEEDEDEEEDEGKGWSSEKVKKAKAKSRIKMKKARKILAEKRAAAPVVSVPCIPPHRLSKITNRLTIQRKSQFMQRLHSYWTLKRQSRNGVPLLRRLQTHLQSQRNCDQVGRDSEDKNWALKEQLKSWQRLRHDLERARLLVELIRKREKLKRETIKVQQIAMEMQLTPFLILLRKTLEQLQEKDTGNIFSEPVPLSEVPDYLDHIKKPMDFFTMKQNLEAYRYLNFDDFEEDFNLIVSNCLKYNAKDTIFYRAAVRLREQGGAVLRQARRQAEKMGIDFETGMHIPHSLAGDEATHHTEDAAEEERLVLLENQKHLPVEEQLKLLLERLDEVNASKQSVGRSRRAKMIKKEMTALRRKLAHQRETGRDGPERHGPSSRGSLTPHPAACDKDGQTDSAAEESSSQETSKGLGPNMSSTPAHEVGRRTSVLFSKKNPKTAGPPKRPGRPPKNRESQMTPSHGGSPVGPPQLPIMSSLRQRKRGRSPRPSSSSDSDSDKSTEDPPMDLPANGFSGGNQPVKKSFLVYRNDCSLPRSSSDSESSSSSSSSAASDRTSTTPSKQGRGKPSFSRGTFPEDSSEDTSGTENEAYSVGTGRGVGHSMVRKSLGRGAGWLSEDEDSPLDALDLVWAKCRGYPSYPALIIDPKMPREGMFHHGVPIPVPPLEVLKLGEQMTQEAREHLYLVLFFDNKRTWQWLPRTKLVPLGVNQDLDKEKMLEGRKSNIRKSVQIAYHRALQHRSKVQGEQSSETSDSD

[5] = biological target: Bromodomain-containing protein 1 (Homo sapiens, UniProt O95696); assay: Inhibition of BRPF2 (unknown origin) by TR-FRET assay
[6] = biological target: Chromatin remodeling regulator CECR2 (Homo sapiens, UniProt Q9BXF3); assay: Inhibition of CECR2 (unknown origin) by TR-FRET assay
Chromatin remodeling regulator CECR2, sequence (Q9BXF3 whole entry): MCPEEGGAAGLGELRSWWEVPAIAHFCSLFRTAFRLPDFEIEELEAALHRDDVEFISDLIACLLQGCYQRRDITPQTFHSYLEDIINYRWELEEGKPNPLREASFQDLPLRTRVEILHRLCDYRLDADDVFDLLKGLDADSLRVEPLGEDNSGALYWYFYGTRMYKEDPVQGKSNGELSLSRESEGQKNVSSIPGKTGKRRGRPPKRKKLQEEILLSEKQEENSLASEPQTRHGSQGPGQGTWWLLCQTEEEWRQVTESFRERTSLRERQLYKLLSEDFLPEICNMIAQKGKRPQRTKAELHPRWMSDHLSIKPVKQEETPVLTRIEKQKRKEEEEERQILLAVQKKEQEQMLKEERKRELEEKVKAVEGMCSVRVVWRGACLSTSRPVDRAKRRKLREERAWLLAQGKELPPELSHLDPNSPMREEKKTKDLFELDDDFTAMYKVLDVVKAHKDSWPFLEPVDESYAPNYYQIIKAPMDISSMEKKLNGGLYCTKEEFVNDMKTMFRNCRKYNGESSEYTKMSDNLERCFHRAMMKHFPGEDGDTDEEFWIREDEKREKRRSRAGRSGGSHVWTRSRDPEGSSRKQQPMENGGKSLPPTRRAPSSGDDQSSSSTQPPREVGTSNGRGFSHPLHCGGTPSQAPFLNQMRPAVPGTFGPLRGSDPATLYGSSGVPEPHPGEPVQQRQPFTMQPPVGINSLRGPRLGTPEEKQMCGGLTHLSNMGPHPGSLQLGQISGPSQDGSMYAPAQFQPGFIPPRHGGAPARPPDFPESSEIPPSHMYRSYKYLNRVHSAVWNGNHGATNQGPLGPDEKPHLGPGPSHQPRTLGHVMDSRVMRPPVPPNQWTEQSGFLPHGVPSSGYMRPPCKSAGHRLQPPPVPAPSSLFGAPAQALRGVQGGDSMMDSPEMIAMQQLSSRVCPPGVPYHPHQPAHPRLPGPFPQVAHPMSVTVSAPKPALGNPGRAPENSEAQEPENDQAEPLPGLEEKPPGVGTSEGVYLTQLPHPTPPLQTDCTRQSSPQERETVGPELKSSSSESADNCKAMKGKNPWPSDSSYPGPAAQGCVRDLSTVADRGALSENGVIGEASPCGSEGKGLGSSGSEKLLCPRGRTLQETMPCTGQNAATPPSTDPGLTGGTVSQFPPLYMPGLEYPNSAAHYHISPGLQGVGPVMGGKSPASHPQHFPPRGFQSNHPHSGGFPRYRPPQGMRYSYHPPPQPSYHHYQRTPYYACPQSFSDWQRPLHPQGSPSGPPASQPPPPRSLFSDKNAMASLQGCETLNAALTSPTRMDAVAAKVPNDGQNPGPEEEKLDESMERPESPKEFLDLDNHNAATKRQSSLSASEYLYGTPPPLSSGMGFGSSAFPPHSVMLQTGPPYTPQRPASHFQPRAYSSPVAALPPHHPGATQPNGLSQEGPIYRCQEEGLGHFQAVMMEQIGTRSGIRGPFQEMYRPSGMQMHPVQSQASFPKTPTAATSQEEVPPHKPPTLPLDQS

CREB-binding protein = CREB-binding protein (Homo sapiens, UniProt Q92793); assay: Inhibition of CREBBP (unknown origin) by TR-FRET assay
CREB-binding protein, sequence (Q92793 whole entry, the tested form may be a part): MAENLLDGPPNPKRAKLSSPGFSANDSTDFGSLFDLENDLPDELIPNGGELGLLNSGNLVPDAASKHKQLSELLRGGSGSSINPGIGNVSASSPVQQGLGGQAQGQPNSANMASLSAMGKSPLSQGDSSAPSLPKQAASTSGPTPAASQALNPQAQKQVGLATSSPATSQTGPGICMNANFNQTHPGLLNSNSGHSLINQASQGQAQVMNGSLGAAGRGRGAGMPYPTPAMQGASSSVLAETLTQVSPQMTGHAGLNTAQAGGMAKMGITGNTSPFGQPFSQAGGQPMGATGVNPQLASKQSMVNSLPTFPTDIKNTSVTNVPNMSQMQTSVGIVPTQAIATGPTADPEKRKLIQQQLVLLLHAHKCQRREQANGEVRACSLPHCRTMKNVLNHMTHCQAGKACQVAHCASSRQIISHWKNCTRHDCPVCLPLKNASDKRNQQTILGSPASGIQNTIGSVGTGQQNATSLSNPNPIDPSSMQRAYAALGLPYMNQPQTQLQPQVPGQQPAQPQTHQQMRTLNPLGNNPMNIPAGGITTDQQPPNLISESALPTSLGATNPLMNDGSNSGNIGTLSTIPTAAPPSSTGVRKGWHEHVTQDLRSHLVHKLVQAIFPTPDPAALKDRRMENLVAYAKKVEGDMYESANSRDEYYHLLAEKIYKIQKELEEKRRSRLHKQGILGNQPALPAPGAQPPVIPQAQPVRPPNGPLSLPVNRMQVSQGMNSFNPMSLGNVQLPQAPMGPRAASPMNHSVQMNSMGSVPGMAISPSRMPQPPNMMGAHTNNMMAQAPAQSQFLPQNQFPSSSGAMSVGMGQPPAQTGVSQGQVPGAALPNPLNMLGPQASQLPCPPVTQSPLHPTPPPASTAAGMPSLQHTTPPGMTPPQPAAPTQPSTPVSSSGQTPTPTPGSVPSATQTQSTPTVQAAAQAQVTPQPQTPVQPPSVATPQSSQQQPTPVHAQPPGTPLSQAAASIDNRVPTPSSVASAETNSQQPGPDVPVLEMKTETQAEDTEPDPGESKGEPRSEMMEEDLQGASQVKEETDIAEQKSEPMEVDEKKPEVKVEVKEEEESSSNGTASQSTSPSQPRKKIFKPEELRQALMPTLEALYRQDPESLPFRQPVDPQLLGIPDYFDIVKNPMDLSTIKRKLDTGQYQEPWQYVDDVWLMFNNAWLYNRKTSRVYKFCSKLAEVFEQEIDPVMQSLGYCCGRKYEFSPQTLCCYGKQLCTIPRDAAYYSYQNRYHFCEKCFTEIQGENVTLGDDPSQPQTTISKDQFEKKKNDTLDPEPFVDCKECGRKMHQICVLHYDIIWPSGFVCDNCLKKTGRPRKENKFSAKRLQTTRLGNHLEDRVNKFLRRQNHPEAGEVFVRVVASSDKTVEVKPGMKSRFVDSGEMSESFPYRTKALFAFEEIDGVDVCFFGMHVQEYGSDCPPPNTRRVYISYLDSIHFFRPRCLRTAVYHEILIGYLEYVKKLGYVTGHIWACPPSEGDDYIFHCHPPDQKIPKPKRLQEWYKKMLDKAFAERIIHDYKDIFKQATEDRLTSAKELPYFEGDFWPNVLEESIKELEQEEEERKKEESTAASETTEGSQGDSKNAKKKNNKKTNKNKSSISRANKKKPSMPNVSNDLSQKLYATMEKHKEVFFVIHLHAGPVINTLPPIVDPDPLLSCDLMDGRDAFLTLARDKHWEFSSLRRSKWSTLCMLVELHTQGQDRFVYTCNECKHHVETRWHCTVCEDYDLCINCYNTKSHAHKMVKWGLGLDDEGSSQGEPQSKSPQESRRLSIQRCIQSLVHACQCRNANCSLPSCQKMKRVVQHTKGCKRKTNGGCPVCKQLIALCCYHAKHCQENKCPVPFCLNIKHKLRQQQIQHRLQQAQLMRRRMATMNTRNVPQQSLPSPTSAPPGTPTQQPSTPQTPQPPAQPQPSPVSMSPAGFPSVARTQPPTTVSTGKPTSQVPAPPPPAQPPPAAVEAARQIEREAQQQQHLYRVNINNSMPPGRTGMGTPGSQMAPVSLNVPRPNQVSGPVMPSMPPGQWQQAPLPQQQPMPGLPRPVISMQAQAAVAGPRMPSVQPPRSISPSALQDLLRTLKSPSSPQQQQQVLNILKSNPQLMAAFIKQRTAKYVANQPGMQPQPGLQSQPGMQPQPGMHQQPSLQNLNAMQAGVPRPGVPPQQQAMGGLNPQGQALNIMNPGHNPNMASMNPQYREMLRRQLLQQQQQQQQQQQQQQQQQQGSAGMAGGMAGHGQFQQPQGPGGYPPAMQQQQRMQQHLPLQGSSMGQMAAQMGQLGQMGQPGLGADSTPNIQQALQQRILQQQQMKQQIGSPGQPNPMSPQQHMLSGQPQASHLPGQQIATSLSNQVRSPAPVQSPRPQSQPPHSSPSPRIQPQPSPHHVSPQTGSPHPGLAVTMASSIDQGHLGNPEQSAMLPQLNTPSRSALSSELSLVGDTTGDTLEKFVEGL

Homo sapiens [7] = organism: Homo sapiens; assay: Selectivity ratio, ratio of inhibition of BRPF3 (unknown origin) to displacement of SGRG-K(Ac)-GG-K(Ac)-GLG-K(Ac)-GGAKRHRKV-biotin) from His6/FLAG-tagged TEV fused ATAD2 bromodomain (981 to 1121 residues) expressed in Escherichia coli BL21(DE3) cells
Homo sapiens [8] = organism: Homo sapiens; assay: Selectivity ratio, ratio of inhibition of TAF1 BD2 (unknown origin) to displacement of SGRG-K(Ac)-GG-K(Ac)-GLG-K(Ac)-GGAKRHRKV-biotin) from His6/FLAG-tagged TEV fused ATAD2 bromodomain (981 to 1121 residues) expressed in Escherichia coli BL21(DE3) cells
Homo sapiens [9] = organism: Homo sapiens; assay: Selectivity ratio, ratio of inhibition of CECR2 (unknown origin) to Displacement of biotinylated H4 peptide from ATAD2B bromodomain (unknown origin) by TR-FRET assay
Homo sapiens [10] = organism: Homo sapiens; assay: Selectivity ratio, ratio of inhibition of BRPF3 (unknown origin) to Displacement of biotinylated H4 peptide from ATAD2B bromodomain (unknown origin) by TR-FRET assay
Homo sapiens [11] = organism: Homo sapiens; assay: Selectivity ratio, ratio of inhibition of TAF1 BD2 (unknown origin) to Displacement of biotinylated H4 peptide from ATAD2B bromodomain (unknown origin) by TR-FRET assay

IC50 [1]: 50.1 µM | Selectivity ratio (Homo sapiens [2]): 60 | IC50 [3]: 0.501 µM | IC50 [4]: > 50.1 µM | IC50 (Peregrin): > 100 µM | IC50 [5]: 12.6 µM | IC50 [6]: 2.51 µM | IC50 (CREB-binding protein): > 100 µM | Selectivity ratio (Homo sapiens [9]): > 10 | Selectivity ratio (Homo sapiens [10]): > 10 | Selectivity ratio (Homo sapiens [11]): > 10
Compound: CC1(C2CC2)NC(=O)N(CC(=O)Nc2ccc(Br)c(S(=O)(=O)N3CCCCC3)c2)C1=O (racemic)
Selectivity ratio (Homo sapiens [7]): > 10 | Selectivity ratio (Homo sapiens [8]): > 10
